Source: ChEMBL document CHEMBL2390927, “Design, synthesis and antimicrobial evaluation of novel benzimidazole type of Fluconazole analogues and their synergistic effects with Chloromycin, Norfloxacin and Fluconazole” (2013)
Values after ≈ are worked out from the molar mass of the structure shown.

What was measured:
Escherichia coli [1] = test: Antibacterial activity against Escherichia coli JM109 after 24 hrs by two-fold serial dilution method; format: functional; conditions: JM109, 24 h
Micrococcus luteus [2] = test: Potentiation of norfloxacin-induced antibacterial activity against Micrococcus luteus ATCC 4698 at MIC after 24 hrs by two-fold serial dilution method; format: functional
Candida [3] = test: Potentiation of fluconazole-induced antifungal activity against Candida mycoderma at 2 times MIC after 24 hrs by two-fold serial dilution method; format: functional
Aspergillus flavus [4] = test: Potentiation of fluconazole-induced antifungal activity against Aspergillus flavus at 2 times MIC after 24 hrs by two-fold serial dilution method; format: functional
Staphylococcus aureus [5] = test: Antibacterial activity against methicillin-resistant Staphylococcus aureus N315 after 24 hrs by two-fold serial dilution method; format: functional; conditions: N315, 24 h
Candida albicans [6] = test: Potentiation of fluconazole-induced antifungal activity against Candida albicans ATCC 76615 at MIC after 24 hrs by two-fold serial dilution method; format: functional
Micrococcus luteus [7] = test: Potentiation of chloromycin-induced antibacterial activity against Micrococcus luteus ATCC 4698 at 2 times MIC after 24 hrs by two-fold serial dilution method; format: functional
Staphylococcus aureus [8] = test: Antibacterial activity against Staphylococcus aureus ATCC 6538 after 24 hrs by two-fold serial dilution method; format: functional; conditions: ATCC 6538, 24 h
Pseudomonas aeruginosa [9] = test: Potentiation of chloromycin-induced antibacterial activity against Pseudomonas aeruginosa ATCC 27853 at 4 times MIC after 24 hrs by two-fold serial dilution method; format: functional
Pseudomonas aeruginosa [10] = test: Antibacterial activity against Pseudomonas aeruginosa ATCC 27853 after 24 hrs by two-fold serial dilution method; format: functional; conditions: ATCC 27853, 24 h
How it was run: (§1)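 MIC taken as the lowest concentration giving complete growth inhibition, by standard two-fold serial dilution in 96-well plates following NCCLS. Stocks in DMSO, diluted in Mueller–Hinton broth. Inoculum adjusted with sterile saline to 1 × 10⁵ CFU. DMSO with inoculum and no drug served as solvent control. Growth read visually and spectrophotometrically, in triplicate.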

Bacillus subtilis [11] = test: Antibacterial activity against Bacillus subtilis ATCC 21216 after 24 hrs by two-fold serial dilution method; format: functional; conditions: ATCC 21216, 24 h; how it was run: as §1
Bacillus [12] = test: Antibacterial activity against Bacillus proteus ATCC 13315 after 24 hrs by two-fold serial dilution method; format: functional; conditions: ATCC 13315, 24 h; how it was run: as §1
Staphylococcus aureus [13] = test: Potentiation of norfloxacin-induced antibacterial activity against Staphylococcus aureus ATCC 6538 at MIC after 24 hrs by two-fold serial dilution method; format: functional
Bacillus subtilis [14] = test: Potentiation of chloromycin-induced antibacterial activity against Bacillus subtilis ATCC 21216 at 2 times MIC after 24 hrs by two-fold serial dilution method; format: functional
Bacillus [15] = test: Potentiation of norfloxacin-induced antibacterial activity against Bacillus proteus ATCC 13315 at 2 times MIC after 24 hrs by two-fold serial dilution method; format: functional
Candida albicans [16] = test: Antifungal activity against Candida albicans ATCC 76615 after 24 hrs by two-fold serial dilution method; format: functional; conditions: ATCC 76615, 24 h
How it was run: (§2)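 Spore suspension in sterile distilled water from one-day-old cultures on Sabouraud agar, final 1–5 × 10³ spore mL⁻¹. Compound stocks diluted in sterile RPMI 1640 as two-fold serial dilutions in microdilution plates. MIC is the lowest concentration completely inhibiting growth. Growth monitored visually and spectrophotometrically, in triplicate.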

Pseudomonas aeruginosa [17] = test: Potentiation of norfloxacin-induced antibacterial activity against Pseudomonas aeruginosa ATCC 27853 at 2 times MIC after 24 hrs by two-fold serial dilution method; format: functional
Micrococcus luteus [18] = test: Antibacterial activity against Micrococcus luteus ATCC 4698 after 24 hrs by two-fold serial dilution method; format: functional; conditions: ATCC 4698, 24 h; how it was run: as §1
Cyberlindnera jadinii [19] = test: Potentiation of fluconazole-induced antifungal activity against Candida utilis at 4 times MIC after 24 hrs by two-fold serial dilution method; format: functional
Escherichia coli [20] = test: Potentiation of norfloxacin-induced antibacterial activity against Escherichia coli JM109 at 4 times MIC after 24 hrs by two-fold serial dilution method; format: functional
Aspergillus flavus [21] = test: Antifungal activity against Aspergillus flavus after 24 hrs by two-fold serial dilution method; format: functional; how it was run: as §2
Saccharomyces cerevisiae [22] = test: Antifungal activity against Saccharomyces cerevisiae after 24 hrs by two-fold serial dilution method; format: functional; how it was run: as §2
Escherichia coli [23] = test: Potentiation of chloromycin-induced antibacterial activity against Escherichia coli JM109 at 8 times MIC after 24 hrs by two-fold serial dilution method; format: functional
Saccharomyces cerevisiae [24] = test: Potentiation of fluconazole-induced antifungal activity against Saccharomyces cerevisiae at 2 times MIC after 24 hrs by two-fold serial dilution method; format: functional
Cyberlindnera jadinii [25] = test: Antifungal activity against Candida utilis after 24 hrs by two-fold serial dilution method; format: functional; conditions: Williopsis jadinii; how it was run: as §2
Candida [26] = test: Antifungal activity against Candida mycoderma after 24 hrs by two-fold serial dilution method; format: functional; how it was run: as §2
Salmonella typhi = test: Antibacterial activity against Bacillus typhi after 24 hrs by two-fold serial dilution method; format: functional, Salmonella enterica subsp. enterica serovar Typhi; conditions: Salmonella enterica
How it was run: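 Two-fold serial dilution in 96-well plates following NCCLS; compounds dissolved in DMSO as stocks, then diluted in Mueller-Hinton broth; bacterial suspension adjusted with sterile saline to 1 × 10⁵ CFU; MIC taken as lowest concentration completely inhibiting growth, monitored visually and spectrophotometrically; DMSO-plus-inoculum well as solvent control; triplicate.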

Bacillus subtilis [27] = test: Potentiation of norfloxacin-induced antibacterial activity against Bacillus subtilis ATCC 21216 at MIC after 24 hrs by two-fold serial dilution method; format: functional
Bacillus [28] = test: Potentiation of chloromycin-induced antibacterial activity against Bacillus proteus ATCC 13315 at 4 times MIC after 24 hrs by two-fold serial dilution method; format: functional
Staphylococcus aureus [29] = test: Antibacterial activity against methicillin-resistant Staphylococcus aureus; format: functional
How it was run: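 Broth microdilution by two-fold serial dilution in 96-well plates following NCCLS. MRSA strain N315. Inoculum adjusted with sterile saline to 1 × 10⁵ CFU. Compounds were made up as DMSO stocks, then diluted in Mueller-Hinton broth. A DMSO plus inoculum well, without drug, was the growth control. Growth was read visually and spectrophotometrically, in triplicate. MIC is the lowest concentration giving complete inhibition of growth.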

Klebsiella pneumoniae = test: Antibacterial activity against Klebsiella pneumoniae; format: functional

Row | SMILES | MIC (Escherichia coli [1]) [µg/mL] | MIC (Staphylococcus aureus [5]) [µg/mL] | MIC (Staphylococcus aureus [8]) [µg/mL] | MIC (Pseudomonas aeruginosa [10]) [µg/mL] | MIC (Bacillus subtilis [11]) [µg/mL] | MIC (Bacillus [12]) [µg/mL] | MIC (Candida albicans [16]) [µg/mL] | MIC (Micrococcus luteus [18]) [µg/mL] | MIC (Aspergillus flavus [21]) [µg/mL] | MIC (Saccharomyces cerevisiae [22]) [µg/mL] | MIC (Cyberlindnera jadinii [25]) [µg/mL] | MIC (Candida [26]) [µg/mL] | MIC (Salmonella typhi) [µg/mL] | other results
1 | Cl.Cl.Fc1ccc(CN(Cc2nc3ccccc3[nH]2)c2cc(C(F)(F)F)cc(C(F)(F)F)c2)c(F)c1 | 32 | 16 | 8 | 16 | 8 | 16 | 8 | 8 | 8 | 8 | 16 | 16 | 16 | fractional inhibitory concentration index (FICI) (Micrococcus luteus [2]): 0.25; fractional inhibitory concentration index (FICI) (Candida [3]): 0.25; fractional inhibitory concentration index (FICI) (Aspergillus flavus [4]): 0.375; fractional inhibitory concentration index (FICI) (Candida albicans [6]): 0.375; fractional inhibitory concentration index (FICI) (Micrococcus luteus [7]): 0.375; fractional inhibitory concentration index (FICI) (Pseudomonas aeruginosa [9]): 0.375; fractional inhibitory concentration index (FICI) (Staphylococcus aureus [13]): 0.25; fractional inhibitory concentration index (FICI) (Bacillus subtilis [14]): 0.5; fractional inhibitory concentration index (FICI) (Bacillus [15]): 0.25; fractional inhibitory concentration index (FICI) (Pseudomonas aeruginosa [17]): 0.25; fractional inhibitory concentration index (FICI) (Cyberlindnera jadinii [19]): 0.375; fractional inhibitory concentration index (FICI) (Escherichia coli [20]): 0.375; fractional inhibitory concentration index (FICI) (Escherichia coli [23]): 0.375; fractional inhibitory concentration index (FICI) (Saccharomyces cerevisiae [24]): 0.375; fractional inhibitory concentration index (FICI) (Bacillus subtilis [27]): 0.25; fractional inhibitory concentration index (FICI) (Bacillus [28]): 0.375
2 | CCCCCCCCCCN(Cc1nc2ccccc2[nH]1)c1ccc(C)cc1 | 128 (≈ 339 µM) | 64 (≈ 170 µM) | 128 (≈ 339 µM) | 128 (≈ 339 µM) | 64 (≈ 170 µM) | 256 (≈ 678 µM) | 64 (≈ 170 µM) | 128 (≈ 339 µM) | 64 (≈ 170 µM) | 32 (≈ 84.8 µM) | 64 (≈ 170 µM) | 128 (≈ 339 µM) | 128 (≈ 339 µM) | 
3 | Fc1ccc(CN(Cc2nc3ccccc3[nH]2)c2ccc(Cl)cc2Cl)c(F)c1 | 64 (≈ 153 µM) | 64 (≈ 153 µM) | 64 (≈ 153 µM) | 128 (≈ 306 µM) | 16 (≈ 38.3 µM) | 16 (≈ 38.3 µM) | 32 (≈ 76.5 µM) | 128 (≈ 306 µM) | 64 (≈ 153 µM) | 32 (≈ 76.5 µM) | 64 (≈ 153 µM) | 32 (≈ 76.5 µM) | 32 (≈ 76.5 µM) | 
4 | Cc1ccc(N(Cc2ccc(Cl)cc2)Cc2nc3ccccc3[nH]2)cc1 | 32 (≈ 88.4 µM) | 64 (≈ 177 µM) | 32 (≈ 88.4 µM) | 64 (≈ 177 µM) | 64 (≈ 177 µM) | 32 (≈ 88.4 µM) | 64 (≈ 177 µM) | 128 (≈ 354 µM) | 128 (≈ 354 µM) | 128 (≈ 354 µM) | 64 (≈ 177 µM) | 32 (≈ 88.4 µM) | 64 (≈ 177 µM) | 
5 | Ic1ccc(NCc2nc3ccccc3[nH]2)cc1 | 64 (≈ 183 µM) | 128 (≈ 367 µM) | 64 (≈ 183 µM) | 128 (≈ 367 µM) | 64 (≈ 183 µM) | 64 (≈ 183 µM) | 64 (≈ 183 µM) | 128 (≈ 367 µM) | 128 (≈ 367 µM) | 64 (≈ 183 µM) | 64 (≈ 183 µM) | 128 (≈ 367 µM) | 64 (≈ 183 µM) | 
6 | CCCCCCCCCCn1c(CNNC(=O)c2sc(C(=O)NNCc3nc4ccccc4n3CCCCCCCCCC)c(C)c2C)nc2ccccc21 |  |  |  |  |  |  |  |  |  |  |  |  |  | MIC (Staphylococcus aureus [29]): 2 µg/mL (≈ 2.6 µM)
7 | CCCCCCN(Cc1nc2ccccc2[nH]1)c1ccc(C)cc1 | 256 (≈ 796 µM) | 128 (≈ 398 µM) | 128 (≈ 398 µM) | 64 (≈ 199 µM) | 128 (≈ 398 µM) | 256 (≈ 796 µM) | 64 (≈ 199 µM) | 64 (≈ 199 µM) | 64 (≈ 199 µM) | 64 (≈ 199 µM) | 128 (≈ 398 µM) | 128 (≈ 398 µM) | 64 (≈ 199 µM) | 
8 | CCCC[C@H](CC(=O)NO)C(=O)N[C@@H](c1nc2ccccc2[nH]1)C(C)C |  |  |  |  |  |  |  |  |  |  |  |  |  | MIC (Klebsiella pneumoniae): 0.5 µg/mL (≈ 1.39 µM)
9 | FC(F)(F)c1cc(N(Cc2nc3ccccc3[nH]2)Cc2ccc(Cl)cc2Cl)cc(C(F)(F)F)c1 | 64 (≈ 123 µM) | 64 (≈ 123 µM) | 64 (≈ 123 µM) | 128 (≈ 247 µM) | 64 (≈ 123 µM) | 32 (≈ 61.7 µM) | 64 (≈ 123 µM) | 128 (≈ 247 µM) | 64 (≈ 123 µM) | 32 (≈ 61.7 µM) | 64 (≈ 123 µM) | 64 (≈ 123 µM) | 64 (≈ 123 µM) | 
10 | Fc1ccc(N(Cc2nc3ccccc3[nH]2)Cc2ccc(Cl)cc2Cl)cc1 | 128 (≈ 320 µM) | 64 (≈ 160 µM) | 32 (≈ 79.9 µM) | 64 (≈ 160 µM) | 64 (≈ 160 µM) | 32 (≈ 79.9 µM) | 32 (≈ 79.9 µM) | 64 (≈ 160 µM) | 64 (≈ 160 µM) | 64 (≈ 160 µM) | 32 (≈ 79.9 µM) | 64 (≈ 160 µM) | 64 (≈ 160 µM) | 
11 | Cc1ccc(N(Cc2cccc(Cl)c2)Cc2nc3ccccc3[nH]2)cc1 | 32 (≈ 88.4 µM) | 128 (≈ 354 µM) | 32 (≈ 88.4 µM) | 32 (≈ 88.4 µM) | 64 (≈ 177 µM) | 128 (≈ 354 µM) | 32 (≈ 88.4 µM) | 128 (≈ 354 µM) | 64 (≈ 177 µM) | 64 (≈ 177 µM) | 32 (≈ 88.4 µM) | 32 (≈ 88.4 µM) | 16 (≈ 44.2 µM) | 
12 | Cc1cc(=O)oc2cc(OCCCCCCN(Cc3nc4ccccc4[nH]3)c3ccc(F)cc3)ccc12 | 128 (≈ 256 µM) | 128 (≈ 256 µM) | 32 (≈ 64.1 µM) | 16 (≈ 32 µM) | 16 (≈ 32 µM) | 64 (≈ 128 µM) | 16 (≈ 32 µM) | 128 (≈ 256 µM) | 32 (≈ 64.1 µM) | 32 (≈ 64.1 µM) | 16 (≈ 32 µM) | 32 (≈ 64.1 µM) | 64 (≈ 128 µM) | 
13 | Clc1ccc(NCc2nc3ccccc3[nH]2)c(Cl)c1 | 32 (≈ 110 µM) | 64 (≈ 219 µM) | 64 (≈ 219 µM) | 64 (≈ 219 µM) | 32 (≈ 110 µM) | 64 (≈ 219 µM) | 32 (≈ 110 µM) | 64 (≈ 219 µM) | 64 (≈ 219 µM) | 64 (≈ 219 µM) | 32 (≈ 110 µM) | 32 (≈ 110 µM) | 128 (≈ 438 µM) | 
